# Test results: ChEMBL document CHEMBL4689842, “EUbOPEN Chemogenomics Library wave 1” (2021)
# System: U2OS
# Test: Multiplex assay against U2OS
# Assay type: toxicity, cell-based
# Conditions: human
# In short: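 Live cells were stained at seeding with Hoechst33342, BioTracker Green Microtubule Cytoskeleton Dye, MitoTracker Red and Annexin V Alexa Fluor 680. Following compound addition, they were imaged on a CQ1 microscope at 37°C and 5% CO2 and gated by CellPathfinder machine learning into Hoechst high-intensity objects or normal cells, with normal cells split into healthy, pyknosed or fragmented nuclei and pyknosed cells into mitotic or apoptotic. Tubulin, mitochondrial-mass and membrane-permeability phenotypes are per cents of healthy-nucleus cells.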
# [1] = 12 h, 1 µM, compound concentration 1 uM, replicate 1
# [2] = 12 h, 1 µM, compound concentration 1 uM, replicate 2
# [3] = 12 h, 10 µM, compound concentration 10 uM, replicate 1
# [4] = 12 h, 10 µM, compound concentration 10 uM, replicate 2
# [5] = 24 h, 1 µM, compound concentration 1 uM, replicate 1
# [6] = 24 h, 1 µM, compound concentration 1 uM, replicate 2
# [7] = 24 h, 10 µM, compound concentration 10 uM, replicate 1
# [8] = 24 h, 10 µM, compound concentration 10 uM, replicate 2
# [9] = 48 h, 1 µM, compound concentration 1 uM, replicate 1
# [10] = 48 h, 1 µM, compound concentration 1 uM, replicate 2
# [11] = 48 h, 10 µM, compound concentration 10 uM, replicate 1
# [12] = 48 h, 10 µM, compound concentration 10 uM, replicate 2
structure (smiles),measurement,setting,value
CC(C)(O)CNc1ncc(-c2ccnc(Nc3ccnc(Cl)c3)n2)c(CC2CC2)n1,Population Apoptotic (%),[1],44%
same,Population Fragmented Nuclei (%),[1],9%
same,Population Healthy Nuclei (%),[1],71%
same,Population Hoechst High Intensity Objects (%),[1],3%
same,Population Membrane Permeable-Phenotype (%),[1],8%
same,Population Mitochondria Different-Phenotype (%),[1],24%
same,Population Mitotic Cells (%),[1],55%
same,Population Normal (%),[1],96%
same,Population Pyknosed Nuclei (%),[1],18%
same,Population Tubulin-Different-Phenotype (%),[1],19%
same,Total Cell Count,[1],182
same,Population Apoptotic (%),[2],9%
same,Population Healthy Nuclei (%),[2],78%
same,Population Hoechst High Intensity Objects (%),[2],5%
same,Population Membrane Permeable-Phenotype (%),[2],5%
same,Population Mitochondria Different-Phenotype (%),[2],17%
same,Population Mitotic Cells (%),[2],90%
same,Population Normal (%),[2],94%
same,Population Pyknosed Nuclei (%),[2],12%
same,Population Tubulin-Different-Phenotype (%),[2],14%
same,Total Cell Count,[2],97
same,Population Apoptotic (%),[3],50%
same,Population Fragmented Nuclei (%),[3],18%
same,Population Healthy Nuclei (%),[3],42%
same,Population Hoechst High Intensity Objects (%),[3],14%
same,Population Membrane Permeable-Phenotype (%),[3],24%
same,Population Mitochondria Different-Phenotype (%),[3],90%
same,Population Mitotic Cells (%),[3],50%
same,Population Normal (%),[3],85%
same,Population Pyknosed Nuclei (%),[3],38%
same,Population Tubulin-Different-Phenotype (%),[3],100%
same,Total Cell Count,[3],202
same,Population Apoptotic (%),[4],15%
same,Population Fragmented Nuclei (%),[4],10%
same,Population Healthy Nuclei (%),[4],64%
same,Population Hoechst High Intensity Objects (%),[4],7%
same,Population Membrane Permeable-Phenotype (%),[4],28%
same,Population Mitochondria Different-Phenotype (%),[4],96%
same,Population Mitotic Cells (%),[4],84%
same,Population Normal (%),[4],92%
same,Population Pyknosed Nuclei (%),[4],26%
same,Total Cell Count,[4],93
same,Population Apoptotic (%),[5],35%
same,Population Fragmented Nuclei (%),[5],6%
same,Population Healthy Nuclei (%),[5],75%
same,Population Hoechst High Intensity Objects (%),[5],3%
same,Population Membrane Permeable-Phenotype (%),[5],5%
same,Population Mitochondria Different-Phenotype (%),[5],22%
same,Population Mitotic Cells (%),[5],64%
same,Population Normal (%),[5],96%
same,Population Pyknosed Nuclei (%),[5],18%
same,Population Tubulin-Different-Phenotype (%),[5],10%
same,Total Cell Count,[5],196
same,Population Apoptotic (%),[6],20%
same,Population Fragmented Nuclei (%),[6],11%
same,Population Healthy Nuclei (%),[6],74%
same,Population Hoechst High Intensity Objects (%),[6],4%
same,Population Membrane Permeable-Phenotype (%),[6],10%
same,Population Mitochondria Different-Phenotype (%),[6],20%
same,Population Mitotic Cells (%),[6],80%
same,Population Normal (%),[6],95%
same,Population Pyknosed Nuclei (%),[6],15%
same,Population Tubulin-Different-Phenotype (%),[6],16%
same,Total Cell Count,[6],136
same,Population Apoptotic (%),[7],52%
same,Population Fragmented Nuclei (%),[7],26%
same,Population Healthy Nuclei (%),[7],22%
same,Population Hoechst High Intensity Objects (%),[7],12%
same,Population Membrane Permeable-Phenotype (%),[7],47%
same,Population Mitochondria Different-Phenotype (%),[7],100%
same,Population Mitotic Cells (%),[7],47%
same,Population Normal (%),[7],87%
same,Population Pyknosed Nuclei (%),[7],51%
same,Population Tubulin-Different-Phenotype (%),[7],100%
same,Total Cell Count,[7],240
same,Population Apoptotic (%),[8],47%
same,Population Fragmented Nuclei (%),[8],14%
same,Population Healthy Nuclei (%),[8],40%
same,Population Hoechst High Intensity Objects (%),[8],14%
same,Population Mitochondria Different-Phenotype (%),[8],89%
same,Population Mitotic Cells (%),[8],52%
same,Population Normal (%),[8],85%
same,Population Pyknosed Nuclei (%),[8],44%
same,Total Cell Count,[8],105
same,Population Apoptotic (%),[9],45%
same,Population Fragmented Nuclei (%),[9],6%
same,Population Hoechst High Intensity Objects (%),[9],2%
same,Population Membrane Permeable-Phenotype (%),[9],9%
same,Population Mitochondria Different-Phenotype (%),[9],10%
same,Population Mitotic Cells (%),[9],54%
same,Population Normal (%),[9],97%
same,Population Pyknosed Nuclei (%),[9],17%
same,Population Tubulin-Different-Phenotype (%),[9],7%
same,Total Cell Count,[9],130
same,Population Apoptotic (%),[10],50%
same,Population Fragmented Nuclei (%),[10],13%
same,Population Healthy Nuclei (%),[10],76%
same,Population Hoechst High Intensity Objects (%),[10],3%
same,Population Membrane Permeable-Phenotype (%),[10],17%
same,Population Mitochondria Different-Phenotype (%),[10],24%
same,Population Mitotic Cells (%),[10],50%
same,Population Normal (%),[10],96%
same,Population Pyknosed Nuclei (%),[10],10%
same,Population Tubulin-Different-Phenotype (%),[10],22%
same,Total Cell Count,[10],90
same,Population Apoptotic (%),[11],82%
same,Population Fragmented Nuclei (%),[11],35%
same,Population Healthy Nuclei (%),[11],12%
same,Population Hoechst High Intensity Objects (%),[11],15%
same,Population Membrane Permeable-Phenotype (%),[11],50%
same,Population Mitochondria Different-Phenotype (%),[11],90%
same,Population Mitotic Cells (%),[11],17%
same,Population Normal (%),[11],84%
same,Population Pyknosed Nuclei (%),[11],51%
same,Population Tubulin-Different-Phenotype (%),[11],100%
same,Total Cell Count,[11],308
same,Population Apoptotic (%),[12],61%
same,Population Fragmented Nuclei (%),[12],19%
same,Population Healthy Nuclei (%),[12],23%
same,Population Hoechst High Intensity Objects (%),[12],17%
same,Population Membrane Permeable-Phenotype (%),[12],100%
same,Population Mitochondria Different-Phenotype (%),[12],100%
same,Population Mitotic Cells (%),[12],38%
same,Population Normal (%),[12],82%
same,Population Pyknosed Nuclei (%),[12],56%
same,Total Cell Count,[12],141
